Results published in ChEMBL document CHEMBL5678806, “NMS-P937, an orally available, specific small-molecule polo-like kinase 1 inhibitor with antitumor activity in solid and hematologic malignancies” (Mol Cancer Ther, 2012).

What was measured:
[1] = biological target: Serine/threonine-protein kinase Chk1 (Homo sapiens, UniProt O14757); assay: Inhibition of CHK1 (unknown origin) in presence of [gamma-33P]ATP
[2] = biological target: Tyrosine-protein kinase JAK3 (Homo sapiens, UniProt P52333); assay: Inhibition of JAK3 (unknown origin) in presence of [gamma-33P]ATP
Chain of Tyrosine-protein kinase JAK3 (P52333 whole entry, the tested form may be a part): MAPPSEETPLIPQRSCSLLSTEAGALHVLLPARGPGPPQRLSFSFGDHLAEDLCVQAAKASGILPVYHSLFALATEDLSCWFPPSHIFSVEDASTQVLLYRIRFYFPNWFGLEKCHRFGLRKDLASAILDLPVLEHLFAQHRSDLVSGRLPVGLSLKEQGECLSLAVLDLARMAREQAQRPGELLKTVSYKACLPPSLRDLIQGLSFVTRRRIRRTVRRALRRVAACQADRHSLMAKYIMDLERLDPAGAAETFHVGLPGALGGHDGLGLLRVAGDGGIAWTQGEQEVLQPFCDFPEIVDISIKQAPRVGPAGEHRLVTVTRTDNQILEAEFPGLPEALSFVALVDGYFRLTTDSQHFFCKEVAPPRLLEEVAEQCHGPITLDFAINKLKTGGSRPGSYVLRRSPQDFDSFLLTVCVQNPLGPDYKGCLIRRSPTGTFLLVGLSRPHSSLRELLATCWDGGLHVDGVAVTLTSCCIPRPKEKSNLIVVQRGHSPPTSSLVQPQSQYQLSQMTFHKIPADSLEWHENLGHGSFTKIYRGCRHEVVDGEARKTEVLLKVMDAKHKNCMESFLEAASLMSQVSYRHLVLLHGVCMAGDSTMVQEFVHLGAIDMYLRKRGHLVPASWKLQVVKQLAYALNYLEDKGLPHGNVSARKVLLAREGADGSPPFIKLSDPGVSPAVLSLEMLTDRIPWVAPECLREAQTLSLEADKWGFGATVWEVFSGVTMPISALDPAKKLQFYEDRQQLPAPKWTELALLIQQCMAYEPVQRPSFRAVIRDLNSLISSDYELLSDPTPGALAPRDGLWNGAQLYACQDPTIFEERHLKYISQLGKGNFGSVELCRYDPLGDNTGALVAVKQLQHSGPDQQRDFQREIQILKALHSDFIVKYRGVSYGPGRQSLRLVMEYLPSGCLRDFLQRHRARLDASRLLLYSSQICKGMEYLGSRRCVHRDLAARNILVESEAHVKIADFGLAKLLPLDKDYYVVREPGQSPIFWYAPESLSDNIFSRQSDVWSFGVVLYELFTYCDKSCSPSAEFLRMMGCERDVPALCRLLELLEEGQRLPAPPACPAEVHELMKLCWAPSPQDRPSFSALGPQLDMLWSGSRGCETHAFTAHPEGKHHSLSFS

[3] = biological target: Calcium/calmodulin-dependent protein kinase type II subunit gamma (Homo sapiens) (UniProt Q13555); assay: Inhibition of N-terminal 6His-tagged recombinant human CaMKIIgamma (1 to 330 residues) expressed in baculovirus infected Sf21 cells assessed as residual activity at 0.1 uM relative to control
Chain of Calcium/calmodulin-dependent protein kinase type II subunit gamma (Homo sapiens) (Q13555 whole entry, the tested form may be a part): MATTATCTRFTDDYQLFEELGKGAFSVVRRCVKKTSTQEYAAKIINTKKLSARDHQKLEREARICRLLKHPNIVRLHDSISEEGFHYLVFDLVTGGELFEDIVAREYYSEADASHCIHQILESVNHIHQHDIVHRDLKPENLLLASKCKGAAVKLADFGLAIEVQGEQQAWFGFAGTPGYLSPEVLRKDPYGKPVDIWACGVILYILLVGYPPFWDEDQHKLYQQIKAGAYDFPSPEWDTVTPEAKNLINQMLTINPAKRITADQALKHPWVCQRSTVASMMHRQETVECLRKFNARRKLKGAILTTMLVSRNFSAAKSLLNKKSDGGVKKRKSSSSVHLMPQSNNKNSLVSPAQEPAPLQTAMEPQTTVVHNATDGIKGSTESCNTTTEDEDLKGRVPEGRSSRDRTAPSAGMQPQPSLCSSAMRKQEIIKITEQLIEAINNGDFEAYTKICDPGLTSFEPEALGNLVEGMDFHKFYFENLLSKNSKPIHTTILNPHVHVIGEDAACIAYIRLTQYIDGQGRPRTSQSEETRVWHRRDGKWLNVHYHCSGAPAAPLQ

[4] = biological target: CDK9/cyclin T1 (Homo sapiens) (UniProt O60563+P50750); assay: Inhibition of C-terminal 6His-tagged full-length recombinant human CDK9/ full-length human cyclin T1 expressed in baculovirus infected Sf21 cells assessed as residual activity at 0.1 uM relative to control
[5] = biological target: Serine/threonine-protein kinase 17A (Homo sapiens) (UniProt Q9UEE5); assay: Inhibition of N-terminal 6His-tagged recombinant full-length human DRAK1 expressed in baculovirus infected Sf21 cells assessed as residual activity at 0.1 uM relative to control
[6] = biological target: Fibroblast growth factor receptor 4 (Homo sapiens) (UniProt P22455); assay: Inhibition of N-terminal His6-tagged recombinant human FGFR4 (442 to 755 residues) expressed in baculovirus infected Sf21 cells assessed as residual activity at 0.1 uM relative to control
Chain of Fibroblast growth factor receptor 4 (Homo sapiens) (P22455 22-802 limits assumed): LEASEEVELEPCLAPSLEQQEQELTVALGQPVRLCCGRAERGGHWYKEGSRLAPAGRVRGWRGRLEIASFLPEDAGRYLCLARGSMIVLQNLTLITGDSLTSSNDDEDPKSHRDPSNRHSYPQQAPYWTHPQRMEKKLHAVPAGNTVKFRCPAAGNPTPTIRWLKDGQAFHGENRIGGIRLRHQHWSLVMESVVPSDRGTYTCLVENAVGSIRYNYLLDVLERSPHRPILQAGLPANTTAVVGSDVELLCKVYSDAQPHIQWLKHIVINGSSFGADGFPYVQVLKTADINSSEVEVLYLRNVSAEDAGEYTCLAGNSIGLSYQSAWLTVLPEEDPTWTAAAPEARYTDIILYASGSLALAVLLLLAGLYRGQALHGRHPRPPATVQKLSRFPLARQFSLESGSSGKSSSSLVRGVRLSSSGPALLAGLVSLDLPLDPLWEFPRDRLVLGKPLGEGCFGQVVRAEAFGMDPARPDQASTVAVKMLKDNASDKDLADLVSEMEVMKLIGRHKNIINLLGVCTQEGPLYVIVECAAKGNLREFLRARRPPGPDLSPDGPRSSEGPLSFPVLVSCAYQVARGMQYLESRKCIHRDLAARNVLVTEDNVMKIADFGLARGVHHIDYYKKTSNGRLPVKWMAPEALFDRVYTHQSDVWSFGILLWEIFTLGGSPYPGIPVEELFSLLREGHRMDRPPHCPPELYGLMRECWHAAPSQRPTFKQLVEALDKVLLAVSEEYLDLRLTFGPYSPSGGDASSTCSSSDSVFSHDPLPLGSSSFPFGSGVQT

[7] = biological target: Dual specificity mitogen-activated protein kinase kinase 1 (Homo sapiens) (UniProt Q02750); assay: Inhibition of N-terminal GST and C-terminal His6-tagged recombinant full-length human MEK1 expressed in E. coli assessed as residual activity at 0.1 uM relative to control
[8] = biological target: Serine/threonine-protein kinase ULK3 (Homo sapiens) (UniProt Q6PHR2); assay: Inhibition of N-terminal 6His-tagged recombinant human full-length ULK3 expressed in baculovirus infected Sf21 cells assessed as residual activity at 0.1 uM relative to control
[9] = biological target: Casein kinase I isoform gamma-1 (Homo sapiens) (UniProt Q9HCP0); assay: Inhibition of N-terminal 6His-tagged recombinant human CK1gamma1 (25 to 355 residues) expressed in baculovirus infected Sf21 cells assessed as residual activity at 1 uM relative to control
[10] = biological target: Tyrosine-protein kinase Fes/Fps (Homo sapiens) (UniProt P07332); assay: Inhibition of N-terminal His6-tagged recombinant full length human Fes expressed in baculovirus infected Sf21 cells assessed as residual activity at 1 uM relative to control
Insulin receptor = Insulin receptor (Homo sapiens, UniProt P06213); assay: Inhibition of N-terminal His6-tagged recombinant human IR (1005 to 1310 residues) expressed in baculovirus infected Sf21 cells assessed as residual activity at 1 uM relative to control
Chain of Insulin receptor (P06213 28-758 limits assumed): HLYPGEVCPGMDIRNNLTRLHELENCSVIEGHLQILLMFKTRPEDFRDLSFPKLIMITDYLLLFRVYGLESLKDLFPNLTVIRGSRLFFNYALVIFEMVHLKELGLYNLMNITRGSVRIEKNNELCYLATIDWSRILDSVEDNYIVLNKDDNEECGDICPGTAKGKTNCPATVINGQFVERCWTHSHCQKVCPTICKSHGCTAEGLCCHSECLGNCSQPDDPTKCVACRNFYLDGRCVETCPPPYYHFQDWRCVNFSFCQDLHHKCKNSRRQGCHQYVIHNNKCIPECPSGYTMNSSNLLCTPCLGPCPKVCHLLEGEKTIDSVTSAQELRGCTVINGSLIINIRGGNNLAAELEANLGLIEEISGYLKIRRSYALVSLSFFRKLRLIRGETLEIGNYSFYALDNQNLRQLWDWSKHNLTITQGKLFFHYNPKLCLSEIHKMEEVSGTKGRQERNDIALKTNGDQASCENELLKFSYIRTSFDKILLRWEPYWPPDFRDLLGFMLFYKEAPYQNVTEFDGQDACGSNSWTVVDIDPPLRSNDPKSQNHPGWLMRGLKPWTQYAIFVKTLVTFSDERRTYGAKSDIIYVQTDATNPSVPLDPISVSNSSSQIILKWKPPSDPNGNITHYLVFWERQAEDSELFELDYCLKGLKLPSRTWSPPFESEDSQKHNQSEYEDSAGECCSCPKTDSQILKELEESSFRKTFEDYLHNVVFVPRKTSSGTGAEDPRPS
Chain of Insulin receptor (P06213 763-1382 limits assumed): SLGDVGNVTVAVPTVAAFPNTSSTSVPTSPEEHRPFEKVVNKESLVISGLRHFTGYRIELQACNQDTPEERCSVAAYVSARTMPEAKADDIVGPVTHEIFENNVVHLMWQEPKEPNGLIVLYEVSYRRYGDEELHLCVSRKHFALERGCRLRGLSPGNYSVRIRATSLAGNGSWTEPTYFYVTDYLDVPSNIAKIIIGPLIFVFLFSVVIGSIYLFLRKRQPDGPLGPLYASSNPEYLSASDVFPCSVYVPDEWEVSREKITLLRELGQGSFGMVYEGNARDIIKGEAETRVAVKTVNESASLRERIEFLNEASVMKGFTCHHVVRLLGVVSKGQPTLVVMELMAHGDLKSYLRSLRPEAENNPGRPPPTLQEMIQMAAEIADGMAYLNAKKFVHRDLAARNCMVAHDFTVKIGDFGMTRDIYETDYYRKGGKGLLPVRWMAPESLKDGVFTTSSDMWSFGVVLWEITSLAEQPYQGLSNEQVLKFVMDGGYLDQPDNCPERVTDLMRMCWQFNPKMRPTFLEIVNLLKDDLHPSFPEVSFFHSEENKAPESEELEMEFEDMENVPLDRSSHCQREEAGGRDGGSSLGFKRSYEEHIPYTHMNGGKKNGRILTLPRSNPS

[11] = biological target: RAC-alpha serine/threonine-protein kinase (Homo sapiens, UniProt P31749); assay: Inhibition of N-terminal His6 tagged recombinant full-length human PKBalpha expressed in baculovirus infected Sf21 cells assessed as residual activity at 1 uM relative to control
Chain of RAC-alpha serine/threonine-protein kinase (P31749 whole entry): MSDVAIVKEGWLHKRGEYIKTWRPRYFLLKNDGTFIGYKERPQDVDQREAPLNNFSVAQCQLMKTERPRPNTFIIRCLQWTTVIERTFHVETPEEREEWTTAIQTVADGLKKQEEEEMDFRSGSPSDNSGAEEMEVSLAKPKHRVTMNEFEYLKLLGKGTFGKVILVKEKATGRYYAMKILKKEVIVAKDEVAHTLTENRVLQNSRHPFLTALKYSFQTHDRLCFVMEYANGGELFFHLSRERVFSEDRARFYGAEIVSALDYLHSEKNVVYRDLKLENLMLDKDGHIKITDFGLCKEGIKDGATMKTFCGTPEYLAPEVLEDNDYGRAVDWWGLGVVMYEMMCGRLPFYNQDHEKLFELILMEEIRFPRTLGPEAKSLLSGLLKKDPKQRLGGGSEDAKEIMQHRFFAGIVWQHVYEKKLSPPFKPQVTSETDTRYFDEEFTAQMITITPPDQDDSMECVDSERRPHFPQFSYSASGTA

HCC1806 = assay: Antiproliferative activity against human HCC1806 cells assessed as inhibition of cell growth incubated for 72 hrs by cell-titer glo assay; assay type: functional, cell-based; settings: HCC1806, 72 h
How it was run: (§1)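 Cells seeded at 10,000–30,000/cm² (adherent) or 100,000/mL (nonadherent) in medium with 10% fetal calf serum; after 24 h, treated in duplicate with serial dilutions for 72 h. Viable cell number read by CellTiter-Glo luminescence; IC50 from sigmoidal fit; at least two independent experiments.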

CAL-51 = assay: Antiproliferative activity against human CAL-51 cells assessed as inhibition of cell growth incubated for 72 hrs by cell-titer glo assay; assay type: functional, cell-based; settings: CAL-51, 72 h
How it was run: (§2)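 Cells seeded 10,000–30,000/cm² (adherent) or 100,000/mL (suspension) in medium with 10% fetal calf serum; after 24 h treated in duplicate with serial dilutions for 72 h. Viable cells read by CellTiter-Glo luminescence; IC50 from sigmoidal fit; at least two independent experiments.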

T84 = assay: Antiproliferative activity against human T84 cells assessed as inhibition of cell growth incubated for 72 hrs by cell-titer glo assay; assay type: functional, cell-based; settings: T84, 72 h
[12] = Antiproliferative activity against human PL-21 cells assessed as inhibition of cell growth incubated for 72 hrs by cell-titer glo assay; assay type: functional, cell-based; settings: PL-21, 72 h
How it was run: (§3)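 Cells from ATCC or ECACC, kept in supplier-recommended medium with 1% penicillin-streptomycin at 37°C, 5% CO₂. Seeded at 10,000–30,000/cm² (adherent) or 100,000/mL (nonadherent) in medium with 10% fetal calf serum. Dosed after 24 h in duplicate with serial dilutions. Viable cells read by CellTiter-Glo 72 h later. IC50 from sigmoidal fit. At least two independent experiments.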

SK-MEL-28 = assay: Antiproliferative activity against human SK-MEL-28 cells assessed as inhibition of cell growth incubated for 72 hrs by cell-titer glo assay; assay type: functional, cell-based; settings: SK-MEL-28, 72 h
THP-1 = assay: Antiproliferative activity against human THP-1 cells assessed as inhibition of cell growth incubated for 72 hrs by cell-titer glo assay; assay type: functional, cell-based; settings: THP-1, 72 h
[13] = Antiproliferative activity against human MEC-1 cells assessed as inhibition of cell growth incubated for 72 hrs by cell-titer glo assay; assay type: functional, cell-based; settings: MEC1, 72 h; how it was run: as §1
697 = assay: Antiproliferative activity against human 697 cells assessed as inhibition of cell growth incubated for 72 hrs by cell-titer glo assay; assay type: functional, cell-based; settings: Homo sapiens, 697, 72 h; how it was run: as §2
OPM-2 = assay: Antiproliferative activity against human OPM-2 cells assessed as inhibition of cell growth incubated for 72 hrs by cell-titer glo assay; assay type: functional, cell-based; settings: OPM-2, 72 h; how it was run: as §3
[14] = Half-life in nu/nu mouse at 10 mg/kg, iv by LC-MS analysis; assay type: ADME, organism-based; settings: in vivo
[15] = AUC in nu/nu mouse at 10 mg/kg, iv by LC-MS analysis; assay type: ADME, organism-based; settings: in vivo
[16] = AUC in Beagle dog at 5 mg/kg, iv by LC-MS analysis; assay type: ADME, organism-based, Canis lupus familiaris; settings: in vivo
[17] = AUC in male cynomolgus monkey at 5 mg/kg, po by LC-MS analysis; assay type: ADME, organism-based, Macaca fascicularis; settings: in vivo
[18] = Oral bioavailability in Sprague-Dawley rat at 10 mg/kg by LC-MS analysis; assay type: ADME, organism-based; settings: in vivo
U2OS = assay: Induction of apoptosis in human U2OS cells assessed as colocalization of cells by measuring Histone H3 phosphorylation on Ser10 incubated for 24 hrs by DRAQ 5 staining based high content imaging assay relative to control; assay type: functional
NHDF = assay: Induction of DNA damage in human NHDF cells assessed as H2AX phosphorylation at 0.5 to 1 uM incubated for 8 hrs followed by compound washout and measured after 24 to 48 hrs by Western blotting analysis; assay type: toxicity, cell-based; settings: dose 0.5-1 µM
HCT-116 = assay: Antitumor activity against human HCT-116 cells xenografted in nu/nu mouse assessed as tumor growth inhibition at 60 mg/kg administered for 10 days relative to control; assay type: functional; settings: HCT-116, 240 h, time 10 day, read-out: TGI

Chain of Serine/threonine-protein kinase Chk1 (O14757 whole entry): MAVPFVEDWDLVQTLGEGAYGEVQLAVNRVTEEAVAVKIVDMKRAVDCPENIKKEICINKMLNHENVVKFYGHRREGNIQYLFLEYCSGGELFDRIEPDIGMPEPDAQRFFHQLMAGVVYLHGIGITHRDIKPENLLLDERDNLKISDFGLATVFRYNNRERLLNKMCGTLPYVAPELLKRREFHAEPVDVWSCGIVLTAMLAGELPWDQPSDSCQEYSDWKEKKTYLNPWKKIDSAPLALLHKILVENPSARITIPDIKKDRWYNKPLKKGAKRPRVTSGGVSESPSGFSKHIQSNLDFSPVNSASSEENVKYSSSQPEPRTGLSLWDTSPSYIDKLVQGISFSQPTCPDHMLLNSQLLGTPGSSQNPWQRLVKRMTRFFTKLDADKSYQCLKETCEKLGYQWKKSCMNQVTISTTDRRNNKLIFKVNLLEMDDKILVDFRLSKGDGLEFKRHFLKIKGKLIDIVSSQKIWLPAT

CN1CCN(c2ccc(OC(F)(F)F)c(Nc3ncc4c(n3)-c3c(c(C(N)=O)nn3CCO)CC4)c2)CC1 [ONVANSERTIB]
IC50 [1]: > 10000 nM | IC50 [2]: > 10000 nM | Activity [3]: 123% | Activity [4]: 64% | Activity [5]: 58% | Activity [6]: 93% | Activity [7]: 113% | Activity [8]: 139% | Activity [9]: 60% | Activity [10]: 30% | Activity (Insulin receptor): 90% | Activity [11]: 88% | IC50 (HCC1806): 18 nM | IC50 (CAL-51): 19 nM | IC50 (T84): 174 nM | IC50 [12]: 22 nM | IC50 (SK-MEL-28): 78 nM | IC50 (THP-1): 32 nM | IC50 [13]: 112 nM | IC50 697: 26 nM | IC50 (OPM-2): 38 nM | half-life [14]: 54 min | AUC [15]: 8.6 µM·h | AUC [16]: 4.2 µM·h | AUC [17]: 14.8 µM·h | F [18]: 100% | Activity (U2OS): 13% | Activity (NHDF): Non-Toxic | inhibition in vivo at 60 mg/kg (HCT-116): 89%
